Test results from ChEMBL document CHEMBL1154983, “Arylpiperazine-containing pyrrole 3-carboxamide derivatives targeting serotonin 5-HT(2A), 5-HT(2C), and the serotonin transporter as a potential antidepressant” (Bioorg Med Chem Lett, 2010).
One block for each molecule: values may come before it. Activity calls are given as the source filed them. The calls are words filed in the database; no cut-off is given here.

Legend:
[1] = tested on: Mus musculus; experiment: Antidepressant activity in mouse assessed as decrease in duration of immobility at 100 mg/kg, po during final 5 mins of the 6 mins session by forced swimming test; type: functional
Summary of the method: (§1)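 Mice swam 10 min in a 25-cm glass cylinder (10 cm diameter) holding 15 cm of water at 23 1 °C. Twenty-four hours later, drug was given po 60 min before retesting. Immobility (floating upright with only small movements keeping head above water) was totalled over the last 5 min of the 6-min test.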

[2] = molecular target: Sodium-dependent serotonin transporter (Homo sapiens, UniProt P31645); experiment: Displacement of [3H]imipramine from human SERT expressed in HEK293 cells after 30 mins by rapid filtration assay; type: cell-based
Summary of the method: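 Frozen membranes were from HEK293 cells expressing human SERT, with 4 nM [3H]imipramine in 50 mM Tris–HCl pH 7.4, 120 mM NaCl and 5 mM KCl. Unlabelled imipramine defined nonspecific binding. Incubation ran 30 min at 27 °C, terminated by rapid filtration through 0.5% PEI-presoaked glass-fibre filters.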

[3] = molecular target: T1, 5-hydroxytryptamine receptor 2C (Homo sapiens, UniProt P28335); experiment: Displacement of [3H]mesulergine from human recombinant 5-HT2C receptor expressed in CHO-K1 cells after 60 mins by rapid filtration assay; type: cell-based
T1 sequence (P28335 whole entry): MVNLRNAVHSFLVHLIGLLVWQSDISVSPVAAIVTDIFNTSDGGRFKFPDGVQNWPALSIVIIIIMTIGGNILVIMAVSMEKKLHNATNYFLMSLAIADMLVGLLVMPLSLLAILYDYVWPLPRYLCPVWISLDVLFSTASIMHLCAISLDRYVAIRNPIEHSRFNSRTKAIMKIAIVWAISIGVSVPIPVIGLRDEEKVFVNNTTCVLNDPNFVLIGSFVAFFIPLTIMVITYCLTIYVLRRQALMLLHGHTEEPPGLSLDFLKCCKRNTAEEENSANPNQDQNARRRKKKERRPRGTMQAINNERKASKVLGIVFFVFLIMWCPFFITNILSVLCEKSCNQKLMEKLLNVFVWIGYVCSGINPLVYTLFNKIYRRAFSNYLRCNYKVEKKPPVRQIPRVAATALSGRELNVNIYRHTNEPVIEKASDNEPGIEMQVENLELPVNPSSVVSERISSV
Summary of the method: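 Frozen membranes were from CHO-K1 cells stably expressing human recombinant 5-HT2C, with 1.4 nM [3H]mesulergine. Buffer was 50 mM Tris–HCl pH 7.4, 4 mM CaCl2 and 0.1% ascorbic acid, with methiothepin for nonspecific binding. Incubation ran 60 min at 27 °C, stopped by rapid filtration through 0.5% PEI-presoaked glass-fibre filters.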

[4] = molecular target: 5-hydroxytryptamine receptor 2A (Homo sapiens, UniProt P28223); experiment: Displacement of [3H]ketanserin from human recombinant 5-HT2A receptor expressed in CHO-K1 cells after 60 mins; type: cell-based
Summary of the method: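 Membranes were from CHO-K1 cells stably expressing 5-HT2A. Radioligand was at 1 nM, with mianserin defining nonspecific binding. Incubation ran 60 min at 27 °C in 50 mM Tris–HCl pH 7.4 with 4 mM CaCl2 and 0.1% ascorbic acid. Harvesting was by filtration through glass-fibre filters presoaked in 0.5% PEI.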

[5] = Half life in rat at 1 mg/kg, iv; type: ADME, organism-based; design: dose 1 mg/kg, route intravenous; conditions: in vivo
Summary of the method: (§2)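 Rats dosed once with the HCl salt, either i.v. at 1 mg/kg (n = 2 or 3) or orally at 5 mg/kg (n = 3). Plasma and brain levels were followed to derive Cmax, Clast, Tmax, t1/2, AUC, dose-normalised AUC, oral bioavailability (F) and the brain/plasma ratio.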

[6] = AUC in rat brain; type: ADME, tissue-based; summary of the method: as §2
[7] = AUC in rat plasma; type: ADME, cell-free; summary of the method: as §2
[8] = Cmax in rat at 1 mg/kg, iv; type: ADME, organism-based; design: dose 1 mg/kg, route intravenous; conditions: in vivo; summary of the method: as §2
[9] = Ratio of drug level in brain to plasma in rat; type: ADME, cell-free; summary of the method: as §2
[10] = Tmax in rat plasma; type: ADME, cell-free; summary of the method: as §2
[11] = Cmax in rat brain; type: ADME, organism-based; summary of the method: as §2
[12] = tested on: Rattus norvegicus; experiment: Dose normalized AUC (0 to infinity) in rat at 1 mg/kg, iv; type: ADME, organism-based; design: dose 1 mg/kg, route intravenous; conditions: in vivo; summary of the method: as §2
[13] = tested on: Rattus norvegicus; experiment: Clast in rat at 5 mg/kg, po; type: ADME, organism-based; design: dose 5 mg/kg, route oral; conditions: in vivo; summary of the method: as §2
[14] = Tmax in rat brain; type: ADME, tissue-based; summary of the method: as §2
[15] = tested on: Rattus norvegicus; experiment: (§3) Oral bioavailability in rat at 5 mg/kg; type: ADME, organism-based; conditions: in vivo; summary of the method: as §2
[16] = Elimination half life in rat at 5 mg/kg, po; type: ADME, organism-based; design: dose 5 mg/kg, route oral; conditions: in vivo, read-out: beta t1/2 (converted); summary of the method: as §2
[17] = Tmax in rat at 5 mg/kg, po; type: ADME, organism-based; design: dose 5 mg/kg, route oral; conditions: in vivo; summary of the method: as §2
[18] = tested on: Rattus norvegicus; experiment: (§4) AUC (0 to infinity) in rat at 1 mg/kg, iv; type: ADME, organism-based, Plasma; design: time infinity, dose 1 mg/kg, route intravenous; conditions: in vivo; summary of the method: as §2
[19] = Cmax in rat plasma; type: ADME, organism-based; summary of the method: as §2
[20] = Half life in rat brain; type: ADME, tissue-based; summary of the method: as §2
[21] = Half life in rat plasma; type: ADME, cell-free; summary of the method: as §2
[22] = tested on: Brain; experiment: Clast in rat brain; type: ADME, tissue-based; conditions: in vivo; summary of the method: as §2
[23] = tested on: Rattus norvegicus; experiment: Clast in rat at 1 mg/kg, iv; type: ADME, organism-based; design: dose 1 mg/kg, route intravenous; conditions: in vivo; summary of the method: as §2
[24] = Cmax in rat at 5 mg/kg, po; type: ADME, organism-based; design: dose 5 mg/kg, route oral; conditions: in vivo; summary of the method: as §2
[25] = tested on: Rattus norvegicus; experiment: Dose normalized AUCirlf in rat at 5 mg/kg, po; type: ADME, organism-based; design: dose 5 mg/kg, route oral; conditions: in vivo; summary of the method: as §2
[26] = tested on: Plasma; experiment: Clast in rat plasma; type: ADME, cell-free; summary of the method: as §2
[27] = tested on: Mus musculus; experiment: Antidepressant activity in mouse assessed as decrease in duration of immobility at 10 mg/kg, po during final 5 mins of the 6 mins session by forced swimming test; type: functional; summary of the method: as §1
[28] = molecular target: 5-hydroxytryptamine receptor 7 (Homo sapiens, UniProt P34969); experiment: Inhibition of 5HT7 receptor
[29] = as §3; type: ADME, organism-based; conditions: in vivo; summary of the method: as §2
[30] = AUC (0 to infinity) in rat at 5 mg/kg, po; type: ADME, organism-based; design: time infinity, dose 5 mg/kg, route oral; conditions: plasma; summary of the method: as §2
[31] = as §4; type: ADME, organism-based, Plasma; design: time infinity, dose 1 mg/kg, route intravenous; conditions: plasma; summary of the method: as §2

Sequence of Sodium-dependent serotonin transporter (P31645 whole entry): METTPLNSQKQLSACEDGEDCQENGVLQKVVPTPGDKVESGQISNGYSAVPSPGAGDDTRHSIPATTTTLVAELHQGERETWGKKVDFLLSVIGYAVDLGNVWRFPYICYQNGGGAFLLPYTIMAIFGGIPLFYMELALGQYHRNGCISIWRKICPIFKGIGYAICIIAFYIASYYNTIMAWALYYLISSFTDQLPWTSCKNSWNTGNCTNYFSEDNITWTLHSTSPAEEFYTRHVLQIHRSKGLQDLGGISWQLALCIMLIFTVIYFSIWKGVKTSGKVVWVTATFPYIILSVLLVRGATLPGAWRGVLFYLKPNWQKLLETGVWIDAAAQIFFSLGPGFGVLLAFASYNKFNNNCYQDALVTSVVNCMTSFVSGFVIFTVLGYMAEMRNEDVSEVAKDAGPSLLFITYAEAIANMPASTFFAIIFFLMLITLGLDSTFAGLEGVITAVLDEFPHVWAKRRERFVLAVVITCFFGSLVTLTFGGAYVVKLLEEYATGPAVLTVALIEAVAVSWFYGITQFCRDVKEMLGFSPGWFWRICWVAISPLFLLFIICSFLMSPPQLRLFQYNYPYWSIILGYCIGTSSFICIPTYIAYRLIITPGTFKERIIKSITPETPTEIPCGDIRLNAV
Sequence of 5-hydroxytryptamine receptor 2A (P28223 whole entry): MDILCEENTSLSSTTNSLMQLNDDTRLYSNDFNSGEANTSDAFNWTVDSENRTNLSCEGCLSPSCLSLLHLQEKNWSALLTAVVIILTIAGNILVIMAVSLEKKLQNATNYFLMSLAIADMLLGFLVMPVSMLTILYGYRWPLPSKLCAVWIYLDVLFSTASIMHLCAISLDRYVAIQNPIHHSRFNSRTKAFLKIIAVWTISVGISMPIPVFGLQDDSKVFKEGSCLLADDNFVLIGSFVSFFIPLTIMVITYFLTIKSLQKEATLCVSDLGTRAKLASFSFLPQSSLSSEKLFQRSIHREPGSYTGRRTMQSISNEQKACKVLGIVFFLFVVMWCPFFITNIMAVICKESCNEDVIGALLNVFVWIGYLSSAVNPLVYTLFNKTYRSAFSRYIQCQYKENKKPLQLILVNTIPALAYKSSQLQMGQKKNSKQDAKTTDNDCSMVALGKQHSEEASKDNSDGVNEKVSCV
Sequence of 5-hydroxytryptamine receptor 7 (P34969 whole entry): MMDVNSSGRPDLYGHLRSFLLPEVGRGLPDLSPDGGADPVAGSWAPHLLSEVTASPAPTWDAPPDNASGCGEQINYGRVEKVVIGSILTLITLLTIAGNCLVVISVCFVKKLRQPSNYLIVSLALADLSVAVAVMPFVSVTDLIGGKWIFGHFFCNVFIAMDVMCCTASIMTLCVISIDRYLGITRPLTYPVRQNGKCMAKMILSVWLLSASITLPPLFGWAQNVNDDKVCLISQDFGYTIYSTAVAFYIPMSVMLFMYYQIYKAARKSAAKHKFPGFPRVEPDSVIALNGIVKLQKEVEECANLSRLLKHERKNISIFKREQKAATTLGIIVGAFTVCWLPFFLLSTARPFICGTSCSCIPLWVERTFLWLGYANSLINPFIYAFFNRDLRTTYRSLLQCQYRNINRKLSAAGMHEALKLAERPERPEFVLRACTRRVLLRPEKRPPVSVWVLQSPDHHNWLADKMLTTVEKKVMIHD

IC50 [2]: 92 nM
IC50 [3]: 417 nM
IC50 [4]: 133 nM
Structure (SMILES): Cc1cccc(N2CCN(CCCNC(=O)c3cc(-c4ccccc4)n(N4CCCCC4)c3C)CC2)c1C

IC50 [2]: 110 nM
IC50 [3]: 1600 nM
IC50 [4]: 333 nM
Structure (SMILES): Cc1c(C(=O)NCCCN2CCN(c3cccc(Cl)c3)CC2)cc(-c2ccccc2)n1CC(C)C

IC50 [2]: 76 nM
IC50 [3]: 225 nM
IC50 [4]: 129 nM
Structure (SMILES): CCCn1c(-c2ccccc2)cc(C(=O)NCCCN2CCN(c3cccc(C)c3C)CC2)c1C

The remaining lines, values behind:

Structure (SMILES): Cc1c(C(=O)NCCCN2CCN(c3cccc(Cl)c3)CC2)cc(-c2ccccc2)n1C
Activity [1]: inactive

Structure (SMILES): Cc1[nH]c(-c2ccccc2)cc1C(=O)NCCCN1CCN(c2cccc(Cl)c2Cl)CC1.Cl
half-life [5]: 1.76 h
AUC [6]: 247 ng·h/mL
AUC [7]: 538 ng·h/mL
Cmax [8]: 690 ng/mL
Kp [9]: 46
Tmax [10]: 2 h
Cmax [11]: 90 ng/mL
AUC/dose [12]: 20.945 µg·min/mL
Clast [13]: 1 ng/mL
Tmax [14]: 2 h
F [15]: 61.03%
half-life [16]: 2.52 h
Tmax [17]: 1.17 h
AUC [18]: 20.945 µg·min/mL
Cmax [19]: 190 ng/mL
half-life [20]: 3.42 h
half-life [21]: 1.97 h
Clast [22]: 60 ng/mL
Clast [23]: 4 ng/mL
Cmax [24]: 245 ng/mL
AUC/dose [25]: 12.783 µg·min/mL
Clast [26]: 100 ng/mL

Structure (SMILES): Cc1c(C(=O)NCCCN2CCN(c3cccc(Cl)c3Cl)CC2)cc(-c2ccccc2)n1N1CCCCC1
Activity [27]: inactive
IC50 [28]: 493 nM
Activity [1]: Active

Structure (SMILES): Cc1c(C(=O)NCCCN2CCN(c3cccc(Cl)c3Cl)CC2)cc(-c2ccccc2)n1C.Cl
half-life [5]: 2.82 h
AUC [6]: 82.7 ng·h/mL
AUC [7]: 240 ng·h/mL
Cmax [8]: 454 ng/mL
Kp [9]: 34.5
Tmax [10]: 1 h
Cmax [11]: 30 ng/mL
AUC/dose [12]: 18.703 µg·min/mL
Clast [13]: 1 ng/mL
Tmax [14]: 2 h
bioavailability [29]: 24.8%
AUC(0-inf) [30]: 386 ng·h/mL
half-life [16]: 3.14 h
Tmax [17]: 0.75 h
AUC(0-inf) [31]: 312 ng·h/mL
Cmax [19]: 70 ng/mL
half-life [20]: 4.28 h
half-life [21]: 3.71 h
Clast [22]: 20 ng/mL
Clast [23]: 8 ng/mL
Cmax [24]: 118 ng/mL
AUC/dose [25]: 4.63 µg·min/mL
Clast [26]: 40 ng/mL

Structure (SMILES): CCn1c(-c2ccccc2)cc(C(=O)NCCCN2CCN(c3cccc(Cl)c3)CC2)c1C
Activity [1]: inactive

Structure (SMILES): CCn1c(-c2ccccc2)cc(C(=O)NCCCN2CCN(c3cccc(Cl)c3Cl)CC2)c1C
Activity [27]: inactive
Activity [1]: <25%
